Data reported in publication PMC5199614 (Journal of bone and mineral research : the official journal …, 2016).

Key:
[1] = humans, cited from earlier work
C57BL/6J mice [2] = assay: Blood ionized calcium after iv injection in mice; assay type: in vivo, mouse; conditions: iv 50 nmol/kg; for peak blood Ca^2+ increase above pre-injection (t = 0) level: n = 6 per group
human PTHR1 = biological target: T1, human PTHR1 (Homo sapiens, UniProt Q03431); assay: cAMP signaling; assay type: cell-based; conditions: GP-2.3 cells; for Emax (cAMP-dependent luminescence): vehicle 1.3 ± 0.1, means ±SEM of 10 experiments
T1 sequence (Q03431 27-593): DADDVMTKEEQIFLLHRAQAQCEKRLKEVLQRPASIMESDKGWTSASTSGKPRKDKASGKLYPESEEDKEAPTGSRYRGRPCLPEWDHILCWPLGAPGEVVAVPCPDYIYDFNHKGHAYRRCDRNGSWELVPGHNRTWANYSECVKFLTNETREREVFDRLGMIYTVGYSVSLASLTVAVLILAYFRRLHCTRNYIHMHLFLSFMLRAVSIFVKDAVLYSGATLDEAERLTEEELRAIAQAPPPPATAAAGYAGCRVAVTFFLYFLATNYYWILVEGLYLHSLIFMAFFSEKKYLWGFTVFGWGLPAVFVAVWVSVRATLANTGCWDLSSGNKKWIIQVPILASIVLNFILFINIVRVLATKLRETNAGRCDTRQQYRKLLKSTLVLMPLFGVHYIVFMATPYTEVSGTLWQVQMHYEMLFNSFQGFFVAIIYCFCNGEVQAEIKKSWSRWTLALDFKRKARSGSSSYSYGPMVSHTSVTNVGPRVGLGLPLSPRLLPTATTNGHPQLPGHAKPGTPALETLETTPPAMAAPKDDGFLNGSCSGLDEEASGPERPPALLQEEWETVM

[3] = system: PTHR1-expressing GP-2.3 cells; assay: Confocal microscopy of ligand internalization in GP-2.3 and GS-22A cells; assay type: cell-based, human; conditions: 100 nM; for ligand localization in GP-2.3 cells: 15 minutes at 21°C, confocal TMR fluorescence; for TMR fluorescence in parental GS-22A cells (not transfected with PTHR1): confocal microscopy
Outline: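 GP-2.3 cells (HEK-293 with stable human PTHR1 and glosensor) and parental GS-22A cells (glosensor only) were grown on coverslips to ~75% confluence. Cells were exposed to TMR-ligand at 100 nM in HBB for 15 min at 21°C, or for 30 min at 4°C to block internalization. They were then rinsed thrice, fixed in 4% formalin for 5 min and mounted with DAPI. Confocal imaging used 405/559 nm excitation.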

C57BL/6J mice [4] = assay: Plasma Pi after iv injection in mice; assay type: in vivo, mouse; conditions: iv 50 nmol/kg; for time of Pi nadir: after injection; for decline of blood phosphate (Pi) at the nadir: n = 6 per group
C57BL/6J mice [5] = assay: Urinary fractional excretion of Ca and Pi after iv injection in mice; assay type: in vivo, mouse; conditions: iv 50 nmol/kg, spot urine
C57BL/6J mice [6] = assay: Blood 1,25; assay type: in vivo, mouse; conditions: iv 50 nmol/kg; for blood 1,25(OH)2D relative to vehicle-injected mice: 2 hours after injection
[7] = system: renal proximal tubule cells; assay type: in vivo, mouse; conditions: 5 minutes (NS^TMR) or 5 or 60 minutes after iv injection
[8] = Persistence of injected ligand in mouse blood and urine; conditions: mice, iv 50 nmol/kg, 1 μL plasma in PBS, n = 6

| Substance | peak blood Ca^2+ increase above pre-injection (t = 0) level (C57BL/6J mice [2]) | time of return of blood Ca^2+ to baseline (C57BL/6J mice [2]; post-injection) [h] | Emax (cAMP-dependent luminescence) (human PTHR1) [cps × 10^−3] | ligand localization in GP-2.3 cells [3] | TMR fluorescence in parental GS-22A cells (not transfected with PTHR1) [3] | time of Pi nadir (C57BL/6J mice [4]) [h] | decline of blood phosphate (Pi) at the nadir (C57BL/6J mice [4]) [%] | blood 1,25(OH)2D relative to vehicle-injected mice (C57BL/6J mice [6]) | immunostained phosphorylated PKA substrate in kidney sections [7] | other results |
| --- | --- | --- | --- | --- | --- | --- | --- | --- | --- | --- |
| PTH(1-84) |  |  |  |  |  |  |  |  |  | serum half-time ([1]; injected subcutaneously): about 2.5 hours |
| [Lys^13(tetramethyl rhodamine {TMR}), Cys^35(PEG-20,000 Da)]PTH(1-35) [PEG-PTH^TMR] | ~ 21% | 96 | 178 ± 14 | located predominantly in internalized vesicles | No such TMR fluorescence was observed | 2 | 42 | about threefold | at least comparable to that observed with the PTH^TMR ligand | time of peak blood Ca^2+ (C57BL/6J mice [2]; post-injection): 24 h; potency (EC50) relative to PTH(1-34) and PTH^TMR (human PTHR1; cAMP): about three- to fivefold weaker; duration of effects on urinary fractional excretion of Ca and Pi (C57BL/6J mice [5]): up to 24 hours; blood 1,25(OH)2D (C57BL/6J mice [6]; 24 hours after injection): marked increases |
| PTH(1-34) |  |  |  |  |  |  |  |  |  | half-time (t1/2) of disappearance from the circulation ([1]; injected intravenously): 10 ± 0.5 min; half-time ([1]; subcutaneous injection): about 1 hour |
| [Lys^13(TMR), Cys^35]PTH(1-35) [PTH^TMR] | ~ 8% | ≤ 24 | 184 ± 12 | located predominantly in internalized vesicles | No such TMR fluorescence was observed | 1 | 27 | about threefold | clear staining for pPKA substrate | time of return of Pi to baseline (C57BL/6J mice [4]): ≤ 4 h; last time point at which plasma TMR fluorescence was detected [8]: 2 h |
| TMR-NNGEDHSQITKV [NS^TMR, reference compound] |  |  |  |  |  |  |  |  | little or no green fluorescence |  |
